The results in this text go back to ChEMBL document CHEMBL1932995, “Synthesis of 5-aryl-1,4-benzodiazepine derivatives attached in resorcinaren-PAMAM dendrimers and their anti-cancer activity” (Bioorg Med Chem, 2012).

Structures are written as SMILES. Active and inactive are the calls of the source. No cut-off for these calls is given here.

The test system of one experiment is U-251. The experiment in a line: Growth inhibition of human U251 cells at 50 uM after 48 hrs by SRB assay. In kind it is functional. The note with it: for inhibition of growth at 50 µM: U-251, 48 h, read-out: GI. The method in brief: (§1)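 Cell lines obtained from NCI, grown in RPMI-1640 with 10% fetal bovine serum, 2 mM glutamine, penicillin G, streptomycin, amphotericin B and 1% non-essential amino acids, at 37 °C, humidified 5% CO2. Cell viability above 95% by trypan blue. Compounds tested in DMSO. Growth read by sulforhodamine B protein staining in microculture per NCI protocol, reported as % inhibition.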

A further experiment deals with MCF7. The experiment in a line: Growth inhibition of human MCF7 cells at 50 uM after 48 hrs by SRB assay. In kind it is functional. The note with it: for inhibition of growth at 50 µM: MCF7, 48 h, read-out: GI. A digest of the protocol: as §1
The next experiment concerns K562. The experiment in a line: Growth inhibition of human K562 cells at 50 uM after 48 hrs by SRB assay. The class given is functional. The following applies: for inhibition of growth at 50 µM: K562, 48 h, read-out: GI. A digest of the protocol:
as §1
(In general: In SRB staining, fixed cells bind dye roughly in proportion to their protein.)

The subject of experiment [1] is HCT-15. The experiment is described as follows: Growth inhibition of human HCT15 cells at 50 uM after 48 hrs by SRB assay. The class given is functional. The following applies: for inhibition of growth at 50 µM: HCT-15, 48 h, read-out: GI. The method in brief: as §1
Another experiment relates to PC-3. The experiment is described as follows: Growth inhibition of human PC3 cells at 50 uM after 48 hrs by SRB assay. The class given is functional. The note with it: for inhibition of growth at 50 µM: PC-3, 48 h, read-out: GI. The method in brief: as §1
The subject of experiment [2] is SK-LU-1. The experiment in a line: Growth inhibition of human SKLU1 cells at 50 uM after 48 hrs by SRB assay. In kind it is functional. The following applies: for inhibition of growth at 50 µM: SK-LU-1, 48 h, read-out: GI. A digest of the protocol: as §1
Experiment [3] has as its system HCT-15. The experiment in a line: Anticancer activity against human HCT15 cells after 48 hrs by SRB assay. In kind it is functional, cell-based.
The subject of experiment [4] is SK-LU-1. The experiment in a line: Anticancer activity against human SKLU1 cells after 48 hrs by SRB assay. The class given is functional, cell-based.

With `NCCNC(=O)COc1cc(OCC(=O)NCCN)c2cc1C(CCc1ccccc1)c1cc(c(OCC(=O)NCCN)cc1OCC(=O)NCCN)C(CCc1ccccc1)c1cc(c(OCC(=O)NCCN)cc1OCC(=O)NCCN)C(CCc1ccccc1)c1cc(c(OCC(=O)NCCN)cc1OCC(=O)NCCN)C2CCc1ccccc1` (configuration not stated), the inhibition of growth at 50 µM in the experiment with U-251 stood at 37%; with MCF7, 33.2%; in the experiment on K562, 35.3%; with HCT-15 [1] it was 34.9%; in the experiment with PC-3, 29%; in the experiment on SK-LU-1 [2], 30.9%.
Consider `NCCNC(=O)CCN(CCNC(=O)COc1cc(OCC(=O)NCCN(CCC(=O)NCCN)CCC(=O)NCCN)c2cc1C(CCc1ccccc1)c1cc(c(OCC(=O)NCCN(CCC(=O)NCCN)CCC(=O)NCCN)cc1OCC(=O)NCCN(CCC(=O)NCCN)CCC(=O)NCCN)C(CCc1ccccc1)c1cc(c(OCC(=O)NCCN(CCC(=O)NCCN)CCC(=O)NCCN)cc1OCC(=O)NCCN(CCC(=O)NCCN)CCC(=O)NCCN)C(CCc1ccccc1)c1cc(c(OCC(=O)NCCN(CCC(=O)NCCN)CCC(=O)NCCN)cc1OCC(=O)NCCN(CCC(=O)NCCN)CCC(=O)NCCN)C2CCc1ccccc1)CCC(=O)NCCN` (configuration not stated), for which the “growth inhibition (GI)” value in the experiment with U-251, in the experiment with MCF7, in the experiment with K562, in the experiment with HCT-15 [1], with PC-3 and in the experiment with SK-LU-1 [2] was “Active” in each case. Besides, the IC50 entry in the experiment on HCT-15 [3] and in the experiment on SK-LU-1 [4] was “Active” each time.
With `COC(=O)CN1C(=O)CN=C(c2ccccc2Cl)c2cc(Cl)ccc21`, the inhibition of growth at 50 µM in the experiment on U-251 turned out to be 18.6%; in the experiment on MCF7 it was 11.8%; with K562, 15.9%; in the experiment on HCT-15 [1] it was 12.9%; in the experiment with PC-3, 12.8%; in the experiment with SK-LU-1 [2], 12.5%. Besides, the IC50 entry in the experiment with HCT-15 [3] and in the experiment on SK-LU-1 [4] was “Active” in each case.
`CCCCCCCCCCCC1c2cc(c(OCC(=O)NCCN)cc2OCC(=O)NCCN)C(CCCCCCCCCCC)c2cc(c(OCC(=O)NCCN)cc2OCC(=O)NCCN)C(CCCCCCCCCCC)c2cc(c(OCC(=O)NCCN)cc2OCC(=O)NCCN)C(CCCCCCCCCCC)c2cc1c(OCC(=O)NCCN)cc2OCC(=O)NCCN` (configuration not stated): the inhibition of growth at 50 µM with U-251 turned out to be 18.1%; in the experiment on K562, 11.2%; with HCT-15 [1] it was 31.5%; in the experiment with SK-LU-1 [2], 16.2%. Besides, the “growth inhibition (GI)” value in the experiment on MCF7 and in the experiment with PC-3 was “Active” throughout. Further, the IC50 entry with HCT-15 [3] and in the experiment with SK-LU-1 [4] was “Active” in each case.
Take `CCCCCCCCCCCC1c2cc(c(OCC(=O)NCCN(CCC(=O)NCCN)CCC(=O)NCCN)cc2OCC(=O)NCCN(CCC(=O)NCCN)CCC(=O)NCCN)C(CCCCCCCCCCC)c2cc(c(OCC(=O)NCCN(CCC(=O)NCCN)CCC(=O)NCCN)cc2OCC(=O)NCCN(CCC(=O)NCCN)CCC(=O)NCCN)C(CCCCCCCCCCC)c2cc(c(OCC(=O)NCCN(CCC(=O)NCCN)CCC(=O)NCCN)cc2OCC(=O)NCCN(CCC(=O)NCCN)CCC(=O)NCCN)C(CCCCCCCCCCC)c2cc1c(OCC(=O)NCCN(CCC(=O)NCCN)CCC(=O)NCCN)cc2OCC(=O)NCCN(CCC(=O)NCCN)CCC(=O)NCCN` (configuration not stated): the inhibition of growth at 50 µM is 56.5% in the experiment on U-251; 92% with MCF7; 100% with K562; 91.3% in the experiment on HCT-15 [1]; 38.5% in the experiment on PC-3; 100% in the experiment on SK-LU-1 [2].
On to `COC(=O)CN1C(=O)CN=C(c2ccccc2)c2cc(Cl)ccc21`, for which the inhibition of growth at 50 µM came to 11.7% in the experiment on U-251; 19.3% in the experiment on MCF7; 19.7% in the experiment on K562; 12% in the experiment on HCT-15 [1]; 12.3% in the experiment with PC-3; 13.2% in the experiment on SK-LU-1 [2]. Moreover, the IC50 entry in the experiment with HCT-15 [3] and in the experiment on SK-LU-1 [4] was “Active” in each case.
As to `COC(=O)CN1C(=O)CN=C(c2ccccc2F)c2cc(Cl)ccc21`, the inhibition of growth at 50 µM in the experiment with U-251 was determined as 20.7%; in the experiment with MCF7, 24.5%; in the experiment on K562, 27.2%; with HCT-15 [1] it was 26%; with PC-3, 22.4%; with SK-LU-1 [2], 19.8%.
Regarding `Oc1cc(O)c2cc1C(CCc1ccccc1)c1cc(c(O)cc1O)C(CCc1ccccc1)c1cc(c(O)cc1O)C(CCc1ccccc1)c1cc(c(O)cc1O)C2CCc1ccccc1` (configuration not stated), the inhibition of growth at 50 µM in the experiment on U-251 is 47.6%; in the experiment on MCF7 it was 21.5%; with K562 it was 60.8%; with HCT-15 [1], 14.7%; with PC-3 it was 5.4%; in the experiment on SK-LU-1 [2] it was 14.8%.
In the case of `COC(=O)CN1C(=O)CN=C(c2ccccc2)c2cc([N+](=O)[O-])ccc21`, the inhibition of growth at 50 µM was found to be 33.7% in the experiment on U-251; 22.2% in the experiment with MCF7; 30.6% with K562; 25.2% in the experiment with HCT-15 [1]; 22.3% in the experiment with PC-3; 27.5% with SK-LU-1 [2].
